Measured values published in ChEMBL document CHEMBL4613248, “Twelfth-Position Deuteration of Nevirapine Reduces 12-Hydroxy-Nevirapine Formation and Nevirapine-Induced Hepatocyte Death” (J Med Chem, 2020).

Tests used:
Hepatocyte [1] = experiment: Induction of change in TM9SF1 protein expression in human primary hepatocytes at 10 uM incubated for 48 hrs by relative-quantitation label-free proteomics analysis relative to NVP; assay type: cell-based
How it was run: (§1)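 Cryoplateable pooled human hepatocytes (10 mixed-sex donors per pool; three pools), adhered overnight, then given fresh medium containing compound (10 μM), NVP (10 μM) or vehicle (0.1% DMSO) for 48 h. Lysate reduced (DTT) and alkylated (iodoacetamide), acetone-precipitated and digested with trypsin. Label-free Top10 nanoLC-MS with precursor ion area quantitation; unpaired t test P values, Cohen's d effect size.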

[2] = Drug metabolism in C57BL/6J mouse primary hepatocytes assessed as O-GlucNVP metabolite formation at 10 uM incubated for 24 hrs by uHPLC-MS analysis; assay type: ADME, cell-based, Hepatocyte
How it was run: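 Fresh hepatocytes from male C57BL/6J mice (8–13 weeks), adhered overnight, then 10 μM substrate or vehicle (0.1% DMSO) for 24 h. Medium extracted with acetonitrile (50% final), dried, reconstituted in methanol; uHPLC-Orbitrap targeted SIM plus PRM (monooxygenated metabolites) or high-resolution ions (O-glucuronides, 459.1510/462.1700 ±5 ppm); four experimental replicates.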

Cytochrome P450 2B6 = biological target: T1, Cytochrome P450 2B6 (Homo sapiens, UniProt P20813); experiment: Drug metabolism assessed as human CYP2B6-mediated formation of 3-OHNVP at 10 uM pre-incubated for 30 mins followed by addition of NADPH regenerating reagents by uHPLC-MS analysis; assay type: ADME; details: recombinant enzyme
T1 sequence (P20813 whole entry): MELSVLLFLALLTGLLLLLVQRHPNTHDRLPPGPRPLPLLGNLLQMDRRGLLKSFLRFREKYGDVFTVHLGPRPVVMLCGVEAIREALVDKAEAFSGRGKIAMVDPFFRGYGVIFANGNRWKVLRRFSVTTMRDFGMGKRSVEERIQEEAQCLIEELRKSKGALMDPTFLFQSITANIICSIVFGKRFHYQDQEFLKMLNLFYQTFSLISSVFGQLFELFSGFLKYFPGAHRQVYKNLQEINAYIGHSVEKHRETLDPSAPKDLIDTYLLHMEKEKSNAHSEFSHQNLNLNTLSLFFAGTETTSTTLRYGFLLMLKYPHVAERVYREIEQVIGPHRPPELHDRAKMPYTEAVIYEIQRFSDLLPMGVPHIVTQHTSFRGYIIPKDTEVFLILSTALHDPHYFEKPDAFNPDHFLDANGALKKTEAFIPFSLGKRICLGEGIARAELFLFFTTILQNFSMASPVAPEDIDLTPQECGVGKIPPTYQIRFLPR
How it was run: (§2)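 Insect-cell microsomes with single cDNA-expressed human P450 (100 nM) in 0.1 M potassium phosphate; 10 μM substrate prewarmed 5 min at 37 °C with NADPH-regenerating system, reaction started by adding microsomes; 30 min at 37 °C, 0.1% DMSO. Stopped, dried, reconstituted in methanol; triple-quadrupole SRM (12-OH 283.1→223.0, 2-OH 283.1→160.9, 3-OH 283.1→241.9), peak height; three replicates, mean ± SD.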

Hepatocyte [3] = experiment: Induction of change in DERA protein expression in human primary hepatocytes at 10 uM incubated for 48 hrs by relative-quantitation label-free proteomics analysis relative to NVP; assay type: cell-based; how it was run: as §1
Cytochrome P450 1A1 = biological target: T2, Cytochrome P450 1A1 (Homo sapiens, UniProt P04798); experiment: Drug metabolism assessed as human CYP1A1-mediated formation of 12-OHNVP at 10 uM pre-incubated for 30 mins followed by addition of NADPH regenerating reagents by uHPLC-MS analysis; assay type: ADME; details: recombinant enzyme; how it was run: as §2
T2 sequence (P04798 whole entry): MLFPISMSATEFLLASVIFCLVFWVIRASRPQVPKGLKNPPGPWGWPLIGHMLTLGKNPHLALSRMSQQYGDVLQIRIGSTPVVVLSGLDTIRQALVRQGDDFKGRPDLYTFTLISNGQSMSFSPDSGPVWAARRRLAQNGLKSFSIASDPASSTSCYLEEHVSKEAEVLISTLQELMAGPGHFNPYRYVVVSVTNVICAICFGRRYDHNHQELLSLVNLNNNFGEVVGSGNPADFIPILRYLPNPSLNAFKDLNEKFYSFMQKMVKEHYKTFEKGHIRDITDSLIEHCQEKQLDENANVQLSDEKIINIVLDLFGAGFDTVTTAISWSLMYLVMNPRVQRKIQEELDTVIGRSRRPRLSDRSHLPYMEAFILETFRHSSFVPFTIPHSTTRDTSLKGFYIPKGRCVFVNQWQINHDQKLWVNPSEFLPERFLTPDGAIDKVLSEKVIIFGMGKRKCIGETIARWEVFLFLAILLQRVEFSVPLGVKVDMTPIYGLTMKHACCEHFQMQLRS

Hepatocyte [4] = experiment: Induction of change in SARNP protein expression in human primary hepatocytes at 10 uM incubated for 48 hrs by relative-quantitation label-free proteomics analysis relative to NVP; assay type: cell-based; how it was run: as §1
Cytochrome P450 3A4 = Cytochrome P450 3A4 (Homo sapiens, UniProt P08684); experiment: Drug metabolism assessed as human CYP3A4-mediated formation of 12-OHNVP at 10 uM pre-incubated for 30 mins followed by addition of NADPH regenerating reagents by uHPLC-MS analysis; assay type: ADME; details: recombinant enzyme; how it was run: as §2
Sequence of Cytochrome P450 3A4 (P08684 whole entry): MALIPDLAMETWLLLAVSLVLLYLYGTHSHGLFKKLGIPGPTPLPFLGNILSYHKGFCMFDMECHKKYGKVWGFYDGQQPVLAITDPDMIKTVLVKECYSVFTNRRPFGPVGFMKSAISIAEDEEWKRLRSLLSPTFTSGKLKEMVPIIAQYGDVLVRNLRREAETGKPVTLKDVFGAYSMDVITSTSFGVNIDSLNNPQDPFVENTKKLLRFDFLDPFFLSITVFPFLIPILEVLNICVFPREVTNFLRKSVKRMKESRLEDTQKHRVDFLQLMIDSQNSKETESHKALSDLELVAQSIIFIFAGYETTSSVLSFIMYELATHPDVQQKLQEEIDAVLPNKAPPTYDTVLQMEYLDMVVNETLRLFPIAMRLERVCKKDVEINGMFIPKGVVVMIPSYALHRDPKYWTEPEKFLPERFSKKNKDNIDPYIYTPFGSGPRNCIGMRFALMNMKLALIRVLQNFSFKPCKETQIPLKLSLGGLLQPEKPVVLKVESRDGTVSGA

Hepatocyte [5] = experiment: Induction of change in EXOSC1 protein expression in human primary hepatocytes at 10 uM incubated for 48 hrs by relative-quantitation label-free proteomics analysis relative to NVP; assay type: cell-based; how it was run: as §1
Hepatocyte [6] = experiment: Toxicity in C57BL/6J mouse primary hepatocytes assessed as reduction in cell viability by measuring EtBr-positive cell nuclei level at 400 uM incubated for 8 hrs by EtBr/AcrO staining based assay (reference value: 19%)
How it was run: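 Fresh male C57BL/6J mouse hepatocytes on collagen-coated coverslips, 400 μM compound or vehicle (0.2% DMSO) for 8 h; 10 μM staurosporine as positive control. Ethidium bromide/acridine orange costaining, imaging, percentage of EtBr-positive nuclei scored as dead cells; unpaired two-tailed t test.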

Hepatocyte [7] = experiment: Induction of change in Mrpl1 protein expression in C57BL/6J mouse primary hepatocytes at 400 uM incubated for 8 hrs by relative-quantitation label-free proteomics analysis relative to NVP; assay type: cell-based
How it was run: as §1, with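 “Fresh primary” for “Cryoplateable pooled human”, “from male C57BL/6J mice aged 8–13 weeks,” for “(10 mixed-sex donors per pool; three pools),”, “(400” for “(10”, “(0.2%” for “(0.1%”, “8” for “48”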

Hepatocyte [8] = experiment: Induction of change in Slc22a28 protein expression in C57BL/6J mouse primary hepatocytes at 400 uM incubated for 8 hrs by relative-quantitation label-free proteomics analysis relative to NVP; assay type: cell-based
How it was run: as §1, with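 “Fresh primary” for “Cryoplateable pooled human”, “from male C57BL/6J mice aged 8–13 weeks,” for “(10 mixed-sex donors per pool; three pools),”, “(400” for “(10”, “(0.2%” for “(0.1%”, “8” for “48”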

Hepatocyte [9] = experiment: Induction of change in Acot13 protein expression in C57BL/6J mouse primary hepatocytes at 400 uM incubated for 8 hrs by relative-quantitation label-free proteomics analysis relative to NVP; assay type: cell-based
How it was run: as §1, with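 “Fresh primary” for “Cryoplateable pooled human”, “from male C57BL/6J mice aged 8–13 weeks,” for “(10 mixed-sex donors per pool; three pools),”, “(400” for “(10”, “(0.2%” for “(0.1%”, “8” for “48”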

With `[2H]C([2H])([2H])c1ccnc2c1NC(=O)c1cccnc1N2C1CC1` the “fold change (FC)” value (Hepatocyte [1]) was -1.86, the Drug metabolism [2] was “Metabolite_Detected” and the Drug metabolism (Cytochrome P450 2B6) was “Metabolite_Detected”. For the same compound, the “fold change (FC)” value (Hepatocyte [3]) was -1.63, the Drug metabolism (Cytochrome P450 1A1) was “Metabolite_Detected” and the “fold change (FC)” value (Hepatocyte [4]) was -1.65. The Drug metabolism (Cytochrome P450 3A4) was “Metabolite_Detected”, the “fold change (FC)” value (Hepatocyte [5]) was -2.73 and the Activity (Hepatocyte [6]) was 36.8%. For the same compound, the “fold change (FC)” value (Hepatocyte [7]) was -1.87, the “fold change (FC)” value (Hepatocyte [8]) was -1.66 and the “fold change (FC)” value (Hepatocyte [9]) was -1.97.
